Measurements: ChEMBL document CHEMBL3739279, “Fluorinated betulinic acid derivatives and evaluation of their anti-HIV activity” (Bioorg Med Chem Lett, 2016)

Tests used:
[1] = system: Human immunodeficiency virus 1; assay: Antiviral activity against HIV-1 NL4-3 infected in MT4 cells assessed inhibition of viral replication measured on day 4 postinfection by ELISA; format: functional, organism-based; details: Human immunodeficiency virus 1, NL4-3, MT4, 96 h
Summary of the method: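 MT4 cells infected with HIV-1 NL4-3 at MOI 0.001 in presence of graded compound concentrations; fresh compound-containing medium added 48 h post-infection to sustain growth. Viral replication read on day 4 by p24 ELISA; EC50 = concentration giving 50% inhibition of replication.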

[2] = Cytotoxicity against human MT4 cells by cell-titer Glo assay; format: cell-based
Summary of the method: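 MT4 cells cultured in parallel with antiviral cultures; viability read by luminescent ATP quantitation (CellTiter-Glo). CC50 = concentration reducing viability by 50%.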

In the case of `C=C(CC(F)(F)F)[C@@H]1CC[C@]2(C(=O)O)CC[C@]3(C)[C@H](CC[C@@H]4[C@@]5(C)CC[C@H](OC(=O)CC(C)(C)C(=O)O)C(C)(C)[C@@H]5CC[C@]43C)[C@@H]12`, the EC50 [1] is reported as 0.097 µM and the CC50 [2] is reported as > 6 µM.
For `C=C(C)[C@@H]1CC[C@]2(C(=O)OCC3CCC(F)(F)CC3)CC[C@]3(C)[C@H](CC[C@@H]4[C@@]5(C)CC[C@H](OC(=O)CC(C)(C)C(=O)O)C(C)(C)[C@@H]5CC[C@]43C)[C@@H]12`, the EC50 [1] was 0.31 µM and the CC50 [2] was > 6 µM.
In the case of `C=C(C)[C@@H]1CC[C@]2(C(=O)OCCc3cccc(C(F)(F)F)c3)CC[C@]3(C)[C@H](CC[C@@H]4[C@@]5(C)CC[C@H](OC(=O)CC(C)(C)C(=O)O)C(C)(C)[C@@H]5CC[C@]43C)[C@@H]12`, the EC50 [1] is reported as 3 µM and the CC50 [2] is reported as > 5 µM.
With `C=C(C)[C@@H]1CC[C@]2(C(=O)O)CC[C@]3(C)[C@H](CC[C@@H]4[C@@]5(C)C[C@@H](F)[C@H](OC(=O)CC(C)(C)C(=O)O)C(C)(C)[C@@H]5CC[C@]43C)[C@@H]12` the EC50 [1] was > 17 µM and the CC50 [2] was > 17 µM.
For `C=C(C)[C@@H]1CC[C@]2(C(=O)O)CC[C@]3(C)[C@H](CC[C@@H]4[C@@]5(C)CC[C@H](OC(=O)C(F)(F)C(F)(F)C(F)(F)C(=O)O)C(C)(C)[C@@H]5CC[C@]43C)[C@@H]12`, the EC50 [1] was > 6 µM and the CC50 [2] was > 6 µM.
For `C=C(C)[C@@H]1CC[C@]2(C(=O)OCCC3CC3)CC[C@]3(C)[C@H](CC[C@@H]4[C@@]5(C)C[C@@H](F)[C@H](OC(=O)CC(C)(C)C(=O)O)C(C)(C)[C@@H]5CC[C@]43C)[C@@H]12`, the EC50 [1] was 1.1 µM and the CC50 [2] was > 6 µM.
With `C=C(C)[C@@H]1CC[C@]2(C(=O)OC)CC[C@]3(C)[C@H](CC[C@@H]4[C@@]5(C)C[C@@H](C(F)(F)F)[C@H](OC(=O)CC(C)(C)C(=O)O)C(C)(C)[C@@H]5CC[C@]43C)[C@@H]12` the EC50 [1] was > 6 µM and the CC50 [2] was > 6 µM.
For `C=C(C)[C@@H]1CC[C@]2(C(=O)OC)CC[C@]3(C)[C@H](CC[C@@H]4[C@@]5(C)C[C@@H](F)[C@H](OC(=O)CC(C)(C)C(=O)O)C(C)(C)[C@@H]5CC[C@]43C)[C@@H]12`, the EC50 [1] was > 16 µM and the CC50 [2] was > 16 µM.
In the case of `C=C(C)[C@@H]1CC[C@]2(C(=O)O)CC[C@]3(C)[C@H](CC[C@@H]4[C@@]5(C)CC[C@H](OC(=O)C(F)(F)C(F)(F)C(=O)O)C(C)(C)[C@@H]5CC[C@]43C)[C@@H]12`, the EC50 [1] is reported as > 6 µM and the CC50 [2] is reported as > 6 µM.
With `C=C(C)[C@@H]1CC[C@]2(C(=O)O)CC[C@]3(C)[C@H](CC[C@@H]4[C@@]5(C)CC[C@H](OC(=O)CC(C)(C)C(=O)O)C(C)(C)[C@@H]5CC[C@]43C)[C@@H]12` [BEVIRIMAT] the EC50 [1] was 0.075 µM and the CC50 [2] was > 17 µM.
